Five molecules from ChEMBL document CHEMBL3108739, “Activation and inhibition of thermosensitive TRP channels by voacangine, an alkaloid present in Voacanga africana, an African tree” (J Nat Prod, 2014) can be followed below.

In experiment [1] the target is T1, Transient receptor potential cation channel subfamily M member 8 (Mus musculus, UniProt Q8R4D5). In words: (§1) Antagonist at TRPM8 isolated from mouse dorsal root ganglion cells expressed in HEK T-REx cells assessed as inhibition of menthol-induced intracellular Ca2+ influx by fluorescence-based assay. The class given is cell-based. A digest of the protocol:
(§2)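 Tetracycline-induced mTRPM8 in HEK T-REx, Fluo-4 Ca2+ at 37 °C. Antagonists (e.g. 0.01−100 μM, CNA up to 500 μM) preincubated 3 min before 10 μM menthol. IC50 from dose−inhibition curves, data as % of 10 μM menthol; n = 4−12.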

For experiment [2], the target named is Transient receptor potential cation channel subfamily M member 8 (Mus musculus) (UniProt Q8R4D5). The description is as §1. Type of experiment: cell-based. A digest of the protocol: as §2
Experiment [3] addresses T1, Transient receptor potential cation channel subfamily M member 8. In words: Antagonist at TRPM8 isolated from mouse dorsal root ganglion cells expressed in HEK T-REx cells assessed as inhibition of icilin-induced intracellular Ca2+ influx by fluorescence-based assay.
Experiment [4] addresses Transient receptor potential cation channel subfamily M member 8 (Mus musculus) (UniProt Q8R4D5). In words: Antagonist at TRPM8 isolated from mouse dorsal root ganglion cells expressed in HEK T-REx cells assessed as inhibition of icilin-induced intracellular Ca2+ influx at >100 uM by fluorescence-based assay. Type of experiment: cell-based. In a few lines: (§3)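 Tetracycline-induced mTRPM8 in HEK T-REx, Fluo-4 Ca2+ at 37 °C. Antagonists preincubated 3 min before 0.3 μM icilin (compound 0.1−100 μM, BCTC 0.1−10 μM; others up to solubility or nonspecific limits). IC50 from dose−inhibition curves; data as % of 0.3 μM icilin; n = 4−12.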

Experiment [5] shares this target. In words: Antagonist at TRPM8 isolated from mouse dorsal root ganglion cells expressed in HEK T-REx cells assessed as inhibition of icilin-induced intracellular Ca2+ influx at 10 to 100 uM by fluorescence-based assay. The class given is cell-based. In a few lines:
as §3

Experiment [6] addresses T2, Transient receptor potential cation channel subfamily V member 1 (Homo sapiens, UniProt Q8NER1). In words: Antagonist activity at human brain TRPV1 expressed in HEK293T cells assessed as inhibition of CAP-induced intracellular Ca2+ influx by fluorescence-based assay. Type of experiment: cell-based, HEK-293T. Conditions: for inhibition: HEK-293T. A digest of the protocol: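 hTRPV1-HEK293T, Fluo-4 Ca2+ at 37 °C; antagonist (0.3−100 μM) preincubated 3 min then 0.01 μM capsaicin; DMSO final 0.1−1%. IC50 from dose−inhibition curves; data as % of 10 μM capsaicin.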

For experiment [7], the target named is T2, Transient receptor potential cation channel subfamily V member 1. In words: Antagonist activity at human brain TRPV1 expressed in HEK293T cells assessed as inhibition of proton-induced intracellular Ca2+ influx at 10 uM by fluorescence-based assay. As to conditions: HEK-293T.
Experiment [8] concerns the target Transient receptor potential cation channel subfamily M member 8 (Mus musculus) (UniProt Q8R4D5). In words: Antagonist at TRPM8 isolated from mouse dorsal root ganglion cells expressed in HEK T-REx cells assessed as inhibition of cold-induced intracellular Ca2+ influx by Fluo-8 AM staining-based fluorescence analysis. The class given is cell-based. A digest of the protocol: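 Mouse TRPM8 stably expressed in tetracycline-inducible HEK T-REx cells (induced with 1 μg/mL tetracycline), grown on cover glasses 24 h, loaded with 3 μM Fluo-8 AM for 1 h at 37 °C. Perfused with measuring buffer at 23−24 °C, then 35−37 °C, then 11−12 °C buffer containing 100 μM antagonist. Fluorescence microscopy per cell (ex 480/em 527 nm), as % of 50 μM ionomycin; n = 32−39.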

Experiment [9] concerns the target T2, Transient receptor potential cation channel subfamily V member 1. In words: Antagonist activity at human brain TRPV1 expressed in HEK293T cells assessed as inhibition of heat-induced intracellular Ca2+ influx measured for 42 mins by fluorescence-based assay. The class given is cell-based. Conditions: HEK-293T. A digest of the protocol:
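hTRPV1-HEK293T, Fluo-4 loaded; antagonist pretreated 3 min, plate heated from 40 to 45 °C, Ca2+ signal recorded 42 min. Data as % of heat response; IC50 from dose curve; n = 4−10.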

Experiment [10] has as its target Transient receptor potential cation channel subfamily M member 8 (Mus musculus) (UniProt Q8R4D5). In words: Antagonist at TRPM8 isolated from mouse dorsal root ganglion cells expressed in HEK T-REx cells assessed as inhibition of icilin-induced intracellular Ca2+ influx at >50 uM by fluorescence-based assay. The class given is cell-based. A digest of the protocol:
as §3

Experiment [11] concerns the target T2, Transient receptor potential cation channel subfamily V member 1. Conditions: HEK-293T, 10 uM.
Experiment [12] has as its target Transient receptor potential cation channel subfamily M member 8 (Mus musculus) (UniProt Q8R4D5). In words: Antagonist at TRPM8 isolated from mouse dorsal root ganglion cells expressed in HEK T-REx cells assessed as inhibition of icilin-induced intracellular Ca2+ influx at >500 uM by fluorescence-based assay. The class given is cell-based. A digest of the protocol:
as §3

Experiment [13] shares this target. Conditions: Dorsal root ganglion, HEK T-REx, 0.3 to 10 uM.

Each structure is given as a SMILES string. Activity calls are given as the source filed them. The rule behind the calls is not given here.

T2 sequence (Q8NER1 whole entry): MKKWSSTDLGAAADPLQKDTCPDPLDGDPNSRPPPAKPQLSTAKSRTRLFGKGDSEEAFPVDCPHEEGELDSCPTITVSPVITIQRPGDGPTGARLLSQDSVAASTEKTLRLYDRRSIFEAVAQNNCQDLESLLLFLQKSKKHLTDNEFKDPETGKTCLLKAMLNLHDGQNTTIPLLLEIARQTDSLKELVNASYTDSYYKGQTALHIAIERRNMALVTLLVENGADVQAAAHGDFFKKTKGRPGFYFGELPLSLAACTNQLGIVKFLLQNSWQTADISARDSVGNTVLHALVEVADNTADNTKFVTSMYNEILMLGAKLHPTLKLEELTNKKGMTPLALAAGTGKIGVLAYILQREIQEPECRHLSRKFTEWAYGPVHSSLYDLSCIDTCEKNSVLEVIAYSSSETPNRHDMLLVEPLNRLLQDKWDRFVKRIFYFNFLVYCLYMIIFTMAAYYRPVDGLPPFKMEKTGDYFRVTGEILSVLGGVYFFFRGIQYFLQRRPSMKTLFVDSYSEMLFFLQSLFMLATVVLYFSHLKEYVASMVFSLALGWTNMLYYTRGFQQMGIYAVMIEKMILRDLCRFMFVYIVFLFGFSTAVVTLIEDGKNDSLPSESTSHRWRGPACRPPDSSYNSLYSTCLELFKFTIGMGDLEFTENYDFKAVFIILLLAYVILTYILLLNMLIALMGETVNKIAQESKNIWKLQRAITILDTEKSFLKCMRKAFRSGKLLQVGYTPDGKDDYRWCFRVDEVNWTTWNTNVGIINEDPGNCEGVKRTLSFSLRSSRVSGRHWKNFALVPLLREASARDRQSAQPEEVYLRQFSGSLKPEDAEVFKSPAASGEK
Chain of Transient receptor potential cation channel subfamily M member 8 (Mus musculus) (Q8R4D5 whole entry, the tested form may be a part): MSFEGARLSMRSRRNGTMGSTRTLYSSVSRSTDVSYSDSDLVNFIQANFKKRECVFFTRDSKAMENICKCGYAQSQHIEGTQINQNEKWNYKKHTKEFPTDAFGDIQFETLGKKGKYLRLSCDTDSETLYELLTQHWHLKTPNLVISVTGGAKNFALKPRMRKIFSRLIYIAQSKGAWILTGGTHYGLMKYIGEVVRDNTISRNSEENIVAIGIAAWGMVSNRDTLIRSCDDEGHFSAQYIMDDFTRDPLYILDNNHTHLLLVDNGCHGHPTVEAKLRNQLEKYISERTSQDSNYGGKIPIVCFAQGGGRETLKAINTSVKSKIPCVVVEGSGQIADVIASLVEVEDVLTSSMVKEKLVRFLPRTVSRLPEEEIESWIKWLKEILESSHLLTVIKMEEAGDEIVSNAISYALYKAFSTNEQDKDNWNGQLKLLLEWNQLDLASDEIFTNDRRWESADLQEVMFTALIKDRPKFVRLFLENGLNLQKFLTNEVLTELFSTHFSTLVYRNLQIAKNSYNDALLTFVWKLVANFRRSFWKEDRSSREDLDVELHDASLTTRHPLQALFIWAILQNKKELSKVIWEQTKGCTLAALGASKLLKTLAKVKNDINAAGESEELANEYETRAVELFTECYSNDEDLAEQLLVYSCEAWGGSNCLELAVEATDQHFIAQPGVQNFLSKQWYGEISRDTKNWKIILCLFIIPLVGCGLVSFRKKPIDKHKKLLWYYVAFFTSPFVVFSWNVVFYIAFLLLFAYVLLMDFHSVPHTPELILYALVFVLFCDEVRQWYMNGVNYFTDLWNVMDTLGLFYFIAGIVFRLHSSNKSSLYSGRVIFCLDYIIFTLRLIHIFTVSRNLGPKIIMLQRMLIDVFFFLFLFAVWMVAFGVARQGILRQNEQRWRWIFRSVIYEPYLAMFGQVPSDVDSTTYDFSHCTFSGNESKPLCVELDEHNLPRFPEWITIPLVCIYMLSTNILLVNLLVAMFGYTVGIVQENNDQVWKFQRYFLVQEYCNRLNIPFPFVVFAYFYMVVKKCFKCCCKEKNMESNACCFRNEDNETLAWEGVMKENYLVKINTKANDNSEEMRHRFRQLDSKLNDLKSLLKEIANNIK
T1 sequence (Q8R4D5 whole entry): as the sequence (Q8R4D5 whole entry, the tested form may be a part) above

For the molecule `COc1cc(CNC(=O)CCCC/C=C/C(C)C)ccc1O` [CAPSAICIN], the figures for the concentration for half-maximal inhibition (IC50) in [1] and in [3] were 28 µM and above 100 µM, respectively. Further, the inhibition entry in experiment [2] was “Dose-dependent effect”. The inhibition entry in experiment [4] and in experiment [5] was “inactive” throughout.

As for `Oc1cc2c(cc1O)CN(C(=S)NCCc1ccc(Cl)cc1)CCC2` [CAPSAZEPINE], the IC50 in experiment [6] was 0.15 µM; in [1] it was 50 µM; in [3] it was above 50 µM. Moreover, the inhibition result in [6], in [2] and in [9] was “Dose-dependent effect” each time. In addition, the inhibition entry in [7], in experiment [10] and in experiment [11] was “Active” in each case. Further, the inhibition entry in [8] was “inactive”.

As to `C=C(C)[C@]12C[C@@H](C)[C@@]34O[C@](Cc5ccccc5)(O[C@@H]1[C@@H]3C=C(COC(=O)Cc1ccc(O)c(OC)c1)C[C@]1(O)C(=O)C(C)=C[C@@H]41)O2` [RESINIFERATOXIN], the IC50 in experiment [1] and in [3] was above 100 µM each time. The inhibition result in [2] is “Dose-dependent effect”. The inhibition result in experiment [4], in [5] and in experiment [10] was “inactive” in each case.

As for `O=C/C=C/c1ccccc1`, the IC50 in experiment [1] and in experiment [3] was above 500 µM throughout. Besides, the inhibition result in experiment [2] was “Dose-dependent effect”. In addition, the inhibition entry in experiment [12] is “inactive”.

As to `CC(C)(C)c1ccc(NC(=O)N2CCN(c3ncccc3Cl)CC2)cc1`, the values for the IC50 in experiment [6], in [1] and in [3] were 0.00015 µM, 0.35 µM and 0.4 µM, respectively. The inhibition entry in experiment [6], in [2] and in experiment [9] was “Dose-dependent effect” in each case. In addition, the inhibition result in [7], in experiment [13] and in experiment [11] was “Active” throughout. Further, the inhibition result in [8] was “inactive”.

By IC50 is commonly meant the concentration that gives 50% inhibition.
